In PMC3823637 (Neuropharmacology, 2013):

Key:
Assay type in all cases: cell-based
[1] = test system: rat hypothalamic neurons (native AT1R); assay: Whole cell patch recordings from neurons in rat hypothalamic slices; conditions: for effect on Ang-(1-12)-induced depolarization / effect on Ang II-induced depolarization: antagonist/inhibitor 10 μM; for effect on Ang-(1-12)-induced depolarization: prior superfusion of slices; for effect on Ang II-induced depolarization: pretreatment of slices by superfusion
Method in brief: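 Coronal hypothalamic slices (250 μm, vibratome) came from Sprague-Dawley rats, 17-20 days old, of either sex, anaesthetised with 4% isoflurane. Slices were superfused with solution gassed with 95% O2/5% CO2 at 20 ± 1°C. Current-clamp whole-cell recordings were made from neurons […] to the 3rd ventricle. Peptide was puffed by nitrogen from a micropipette at 20-30 min intervals. Slices were pretreated with losartan, PD123319 or captopril at 10 μM each.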

AT1R [2] = molecular target: T1, AT1R (Homo sapiens, UniProt P30556); assay: Ca2+-based FLIPR assay, CHO/16z25 cells transiently expressing AT1R
T1 sequence (P30556 1-359): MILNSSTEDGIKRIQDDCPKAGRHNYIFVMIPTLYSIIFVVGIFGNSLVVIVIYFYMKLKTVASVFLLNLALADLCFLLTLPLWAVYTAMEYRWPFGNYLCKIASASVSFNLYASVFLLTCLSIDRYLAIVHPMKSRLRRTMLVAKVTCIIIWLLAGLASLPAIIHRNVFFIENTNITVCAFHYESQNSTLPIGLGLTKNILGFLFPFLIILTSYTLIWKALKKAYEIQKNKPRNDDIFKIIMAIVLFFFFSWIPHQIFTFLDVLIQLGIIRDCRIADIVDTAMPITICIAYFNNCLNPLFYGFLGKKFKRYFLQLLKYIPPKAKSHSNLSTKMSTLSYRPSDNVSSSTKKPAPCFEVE

AT1R [3] = molecular target: T1, AT1R; conditions: 10 μM losartan; 1 μM Ang II or 10 μM Ang-(1-12), 5 min

Row | effect on Ca2+ response stimulated by Ang-(1-12) (AT1R [2]; 5 μM Ang-(1-12), losartan 0.1-10 μM, pre-incubated 30 min, dose-dependent) | effect on Ang II-induced Ca2+ mobilization (AT1R [2]; COS-7 and CHO cells transfected with AT1R cDNA) | effect on Ang-(1-12)- and Ang II-induced ERK responses (AT1R [3]) | Structure (SMILES) | effect on Ang-(1-12)-induced depolarization [1] | hypothalamic neurons depolarized of those examined ([1]; Ang II 1 mM in micropipette, pressure ejection) | membrane depolarization, mean amplitude ([1]; Ang II 1 mM in micropipette, pressure ejection, mean ± SEM, n=10) | effect on Ang II-induced depolarization [1]
1 |  |  |  | Cc1cc(Cn2cnc3c2C[C@@H](C(=O)O)N(C(=O)C(c2ccccc2)c2ccccc2)C3)ccc1N(C)C [PD-123319] | not affected |  |  | 
2 |  |  |  | CC[C@H](C)[C@H](NC(=O)[C@H](Cc1ccc(O)cc1)NC(=O)[C@@H](NC(=O)[C@H](CCCNC(=N)N)NC(=O)[C@@H](N)CC(=O)O)C(C)C)C(=O)N[C@@H](Cc1c[nH]cn1)C(=O)N1CCC[C@H]1C(=O)N[C@@H](Cc1ccccc1)C(=O)O [Ang II, angiotensin II] |  | 10 of the 27 | 6.9 ± 0.9 mV | 
3 |  |  |  | C[C@H](CS)C(=O)N1CCC[C@H]1C(=O)O [captopril] | failed to suppress |  |  | not affected
4 | effectively suppressed | suppressed | inhibited | CCCCc1nc(Cl)c(CO)n1Cc1ccc(-c2ccccc2-c2nn[nH]n2)cc1 [losartan] | antagonized |  |  | suppressed
